A selection: hits, their analogues and other compounds. The true share with any hit is near 2%.
HCV core dimer: blocks dimerization of HCV core protein; TR-FRET GST/Flag-core106 dimerization, 1536-well; inhibition, % at 5 µM; 0.33% of 300,000 active; AID 1899;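 active means inhibition above the mean of all tested compounds plus 3 SD, set per screening campaign, cut at about 45% in these data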
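Material: Tagged HCV core106 pair (GST and Flag) | Amount: GST-core106 13.5 nM, Flag-core106 17 nM | Medium: KF-containing HEPES buffer, pH 7.45, DTT, CHAPS, BSA | Reagent: Eu donor and XL665 acceptor anti-tag antibodies | Schedule: 4 h at 22.5 °C | Technique: Time-resolved FRET, ex 340 nm, em 617 and 671 nm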
PABP FP inh: PABP-poly(A) binding inhibition. P11940. PABP-poly(A) RNA binding, fluorescence polarization. inhibition, % at 35 µM. 1% of 290,000 active;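 further: calls also rest on retests at 20 µM and on dose response follow-up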
Target sequence (P11940 whole entry, looked up): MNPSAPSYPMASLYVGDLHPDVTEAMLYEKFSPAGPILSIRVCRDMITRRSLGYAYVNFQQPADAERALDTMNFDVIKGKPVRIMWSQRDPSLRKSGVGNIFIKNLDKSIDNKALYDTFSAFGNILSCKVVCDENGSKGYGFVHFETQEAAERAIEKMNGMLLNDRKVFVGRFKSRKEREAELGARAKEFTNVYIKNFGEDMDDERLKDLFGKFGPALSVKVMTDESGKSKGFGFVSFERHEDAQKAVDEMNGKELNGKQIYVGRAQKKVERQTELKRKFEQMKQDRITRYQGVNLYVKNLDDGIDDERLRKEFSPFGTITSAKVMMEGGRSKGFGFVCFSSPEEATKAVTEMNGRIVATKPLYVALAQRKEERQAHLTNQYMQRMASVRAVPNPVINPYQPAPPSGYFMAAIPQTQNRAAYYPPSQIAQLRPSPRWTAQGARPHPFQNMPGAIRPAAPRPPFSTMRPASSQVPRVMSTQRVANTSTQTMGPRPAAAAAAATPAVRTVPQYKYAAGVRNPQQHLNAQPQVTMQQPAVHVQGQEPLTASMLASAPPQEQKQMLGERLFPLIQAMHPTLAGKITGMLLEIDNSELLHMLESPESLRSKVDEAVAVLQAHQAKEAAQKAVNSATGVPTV
DNA FID counter-1: fluorescent intercalator displacement, NS3 helicase counter-screen; DNA fluorescent intercalator displacement, fluorescence; AID 1845; 0.17% of 290,000 active; inhibition, % at 7.9 µM; in the data active means inhibition above about 37%;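 further: higher means more ethidium bromide displaced from hairpin DNA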
eIF4H FP inh: inhibitors of RNA binding by human eIF4H; Q15056; eIF4H fluorescence polarization binding assay; inhibition, % at 35 µM; 0.94% of 290,000 active; AID 2012;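 further: calls also rest on retests at 20 µM and on dose response follow-up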
MLLE-PAM2 inh: blocks PAM2 peptide binding to the PABP1 MLLE domain; P11940; GST-MLLE / FITC-PAM2 fluorescence polarization; inhibition, % at 20 µM; 0.36% of 360,000 active; AID 588489; in the data active means inhibition above about 35%, passing the limit was not always enough
HCV NS3 hel inh: inhibitors of Hepatitis C virus NS3 helicase; NS3 helicase DNA unwinding, Cy5 molecular beacon fluorescence; 0.56% of 290,000 active; inhibition, % at 10.9 µM;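 active means inhibition above the mean of all tested compounds plus 3 SD, set per campaign, cut at about 35% in these data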
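assay system = NS3 helicase fragment of HCV | buffer or medium = MOPS pH 6.5, MgCl2, DTT, Tween20, BSA | timing = 60 min unwinding reaction at 25 °C after ATP addition | signal = Cy5 beacon fluorescence read at start and 1 h | read-out basis = % inhibition of unwinding | control set = low DMSO, high thioflavine S at 110 µM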
NS3 hel confirm: HCV NS3 helicase inhibition, confirmation assay | shares compounds with HCV NS3 hel inh | NS3 helicase DNA unwinding, Cy5 molecular beacon fluorescence | inhibition, % at 10.9 µM | 31% of 1,600 active | AID 1943;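 active means inhibition above the mean of all tested compounds plus 3 SD, cutoff set per campaign, cut at about 36% in these data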
DNA FID counter-2: displaces DNA intercalator in HCV helicase counter-screen | shares compounds with HCV NS3 hel inh | DNA fluorescent intercalator displacement, fluorescence | inhibition, % at 7.9 µM | 4% of 1,600 active; in the data active means inhibition above about 37%;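 further: higher means more displacement of ethidium bromide from the DNA hairpin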
DNA FID DR: counter-screen for HCV NS3 helicase inhibitors: DNA intercalator displacement dose response; shares compounds with HCV NS3 hel inh; fluorescent intercalator displacement from DNA, fluorescence; IC50, µM; 120 tested, under 10 active; AID 2172
Hits are given with their value; . = inactive; ? = inconclusive; / = no result given. Unless noted, how the calls were made is not given here.

SMILES | HCV core dimer | PABP FP inh | DNA FID counter-1 | eIF4H FP inh | MLLE-PAM2 inh | HCV NS3 hel inh | NS3 hel confirm | DNA FID counter-2 | others
COC(=O)CN(c1cc([N+](=O)[O-])ccc1OC)S(C)(=O)=O | . | . | . | . | . | . | / | /
CC(C)N1CCc2c(sc(NC(=O)c3ccc(S(=O)(=O)N4CCOCC4)cc3)c2C#N)C1 | . | 87.7 | . | 77.8 | . | . | / | /
OCc1cc(Br)ccc1OCc1nc2ccccc2s1 | . | . | . | . | . | 38.0 | . | .
Cn1c(=O)c2ccccc2n(CC(=O)N2CCCc3ccccc32)c1=O | . | . | . | . | . | 37 | . | .
O=C(O)c1cc(N2N=C(C(F)(F)F)/C(=C/C=C/c3ccco3)C2=O)ccc1Cl | / | . | . | . | . | 61 | 80 | 71
Cc1cc(O)c(C=O)c2c1C(=O)Oc1c(CO)c(O)c3c(c1O2)C(O)OC3=O (stereo unspecified) | . | 85 | . | 108 | . | 47 | 62 | 86
Cc1ccccc1CN1C(=O)CS/C1=N/N=C/c1ccco1 | . | . | . | . | . | 44.7 | . | .
O=C(NC(=S)N1CCOCC1)c1cn(-c2ccccc2)nc1-c1ccccc1 | / | / | / | / | . | / | / | /
Cc1cc(N2C(=O)C(O)=C(C(=O)c3ccc(C)o3)C2c2cccc(Cl)c2)no1 (stereo unspecified) | / | / | / | / | . | / | / | /
CC(=O)Oc1c(I)cc(I)cc1C(=O)Nc1ccc(Cl)cc1 | . | . | . | . | . | . | / | /
CC(C)OC(=O)c1c(N)n(CCCN2CCOCC2)c2nc3ccccc3nc12 | . | . | . | . | . | . | / | /
CC1=NN(C(N)=S)C(=O)C1N=Nc1ccc(C)c(Br)c1 (stereo unspecified) | . | . | . | . | . | 39.5 | . | .
O=C(COC(=O)c1cccc(F)c1)Nc1ccc(Cl)cn1 | / | / | / | / | . | / | / | /
Cc1ccc(C(=O)O)cc1-c1ccc(/C=C2\SC(=O)N(CC(=O)Nc3ccccc3)C2=O)o1 | . | . | . | . | . | 38.5 | 77.6 | . | DNA FID DR=.
CCCS(=O)(=O)NC(=O)C1(C)CCN(C(=O)c2nc(C)oc2C)C1 (stereo unspecified) | / | / | / | / | . | / | / | /
CC(C)c1ccc(NC(=O)CCCN2C(=S)NC(C)(C)CC2C)cc1 (stereo unspecified) | . | . | . | . | . | . | / | /
Cc1ccc(OCc2n[nH]c(=S)n2-c2ccc(Br)cc2)cc1 | . | . | . | . | . | 37.4 | . | .
COc1ccccc1C(=O)NCCn1ccc2ccccc21 | . | . | . | . | 43 | . | / | /
O=C1CC(Nc2ccc(N3CCOCC3)cc2)C(=O)N1C1CCCCC1 (stereo unspecified) | . | . | . | . | . | 38.2 | . | .
CC1(C)Oc2cc3oc(=O)ccc3c3c2C2C1CCC(C)(O3)C2O (stereo unspecified) | / | / | / | / | . | / | / | /
Cc1cc(C)c2nc(-c3ccccn3)cc(C(=O)NCc3ccco3)c2c1 | 69 | 82 | . | 48 | . | . | / | /
CCOC(=O)C1=CCC(c2ccc(C#N)cc2)N(S(=O)(=O)c2ccc(C)cc2)C1 (stereo unspecified) | / | / | / | / | . | / | / | /
O=C(OCc1ccccc1)N1CCC2CC1c1cc(N3CCN(S(=O)(=O)c4cccc5ccccc45)CC3)ccc12 (stereo unspecified) | / | / | / | / | . | / | / | /
Cc1cc(C(=O)CSc2nnc(-c3ccco3)o2)c(C)n1CC1COc2ccccc2O1 (stereo unspecified) | / | . | . | . | . | 42 | . | .
Cc1cccc(NC(=O)Cn2nc(-c3ccco3)ccc2=O)c1C | . | . | . | . | . | . | / | /
SMILES | HCV core dimer | PABP FP inh | DNA FID counter-1 | eIF4H FP inh | MLLE-PAM2 inh | HCV NS3 hel inh | NS3 hel confirm | DNA FID counter-2 | others
O=C(Nc1ccccc1O)c1cc2cc(Br)ccc2oc1=O | . | . | . | . | . | 42.9 | . | .
CC(NC(=O)/C=C/c1ccco1)c1nc2ccccc2n1Cc1cccc(Cl)c1 (stereo unspecified) | . | . | . | . | . | 36.3 | . | .
O=C(CSc1nc2cc([N+](=O)[O-])ccc2n1-c1ccccc1)NCc1ccc2c(c1)OCO2 | . | . | . | . | . | 40 | . | .
COc1ccc(/C=C2\SC(=O)N(CCCC(=O)Nc3cc(Cl)ccc3C(=O)O)C2=O)cc1 | / | / | / | / | . | / | / | /
C#CCN1C(=O)S/C(=C\c2ccc(-c3ccc(Cl)c(C(=O)O)c3)o2)C1=O | . | . | . | . | . | 40 | 56 | .
NC1=C(c2ccccc2)C(=O)NC1=O | . | . | . | . | . | 37 | . | .
O=c1c2c3c(sc2nc(NCCO)n1Cc1ccco1)CCCCC3 | . | . | . | . | . | . | / | /
O=C(Cc1ccc(Br)cc1)N1CCN(C(=O)c2ccco2)CC1 | . | . | . | . | . | 37.9 | . | .
CCCc1n[nH]c(=S)n1Cc1ccco1 | . | . | . | . | . | . | / | /
O=C(O)CCN1C(=O)/C(=C2\C(=O)N(Cc3ccccc3Cl)c3ccccc32)SC1=S | / | . | . | . | . | 44 | 91 | . | DNA FID DR=.
C/C(CC(=O)N1CCCC1)=N\NC(=O)c1cc2ccccc2cc1O | . | . | . | . | . | 44.9 | . | .
CCCC(=O)N1CCC1(C)C(=O)Nc1ccc(C)c(C)c1 (stereo unspecified) | / | / | / | / | . | / | / | /
Cc1ccc(C(=O)C2=C(O)C(=O)N(Cc3ccco3)C2c2cccc(Cl)c2)o1 (stereo unspecified) | . | . | . | . | . | 74 | 71 | . | DNA FID DR=.
CC(=O)Nc1ccc(NC(=O)CC2SC(=O)N(CC(=O)c3ccccc3)C2=O)cc1 (stereo unspecified) | . | . | . | . | . | . | / | /
Cc1nc(N[C@@H](Cc2c[nH]c3ccccc23)C(=O)O)c2oc3ccccc3c2n1 | . | . | . | . | / | 42 | . | .
COc1ccccc1OCC(=O)N/N=C/C=C/c1ccc([N+](=O)[O-])o1 | . | . | . | ? | . | 46.2 | . | .
c1csc(-c2nc(NCC3CCCO3)c3ccccc3n2)c1 (stereo unspecified) | . | . | . | . | . | . | / | /
COCCNC(=O)C1(C)CCCN(C(=O)c2ccccc2OC)C1 (stereo unspecified) | / | / | / | / | . | / | / | /
